Results from ChEMBL document CHEMBL3745658, “An Orally Bioavailable, Indole-3-glyoxylamide Based Series of Tubulin Polymerization Inhibitors Showing Tumor Growth Inhibition in a Mouse Xenograft Model of Head and Neck Cancer” (J Med Chem, 2015).
Values after ≈ are worked out from the molar mass of the structure shown. Active and inactive are the calls of the source. The rule behind the calls is not given here.

Legend:
FaDu [1] = assay: Cytotoxicity against human FADU cells assessed as reduction in cell viability after 72 hrs by MTT assay; type: functional; conditions: read-out: LC50 (the source's name)
[2] = Metabolic stability in CD-1 mouse liver microsomes assessed as half life at 1 uM preincubated for 5 mins before addition of NADPH by LC-MS/MS method; type: ADME
[3] = Apparent permeability from apical to basolateral side in human Caco2 cells at 10 uM at pH 7.4 after 60 mins by mass spectrometry; conditions: Caco-2, pH 7.4
[4] = Efflux ratio of apparent permeability from basolateral to apical side over apical to basolateral side in human Caco2 cells; conditions: Caco-2
Tubulin [5] = biological target: T1, Tubulin (Sus scrofa, UniProt P02554+P02550); assay: (§1) Displacement of [3H]-colchicine from biotinylated porcine tubulin after 2 hrs by competitive binding assay; type: protein assay
How it was run: (§2)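 Biotinylated porcine tubulin (750 ng/well) with 0.1 μM [3H]-colchicine and test compound in G-PEM with 1 mM GTP, 3% DMSO, duplicate wells, 2 h at 37 °C. Streptavidin SPA beads then added for 45 min at 37 °C. Nonspecific binding taken with 1000-fold unlabeled excess. IC50 from seven-point semilog curves, four-parameter fit.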

Tubulin [6] = biological target: T1, Tubulin; assay: Inhibition of porcine brain tubulin polymerization assessed as reduction in GTP-induced microtubule assembly after 60 mins by OD340 method
[7] = Solubility in 2% DMSO containing 50 mM potassium phosphate buffer solution at pH 7.4 by dynamic light scattering method; conditions: 50 mM potassium phosphate buffer with 2% DMSO
Tubulin (Sus scrofa) [8] = biological target: T2, Tubulin (Sus scrofa) (UniProt P02554+P02550); assay: Displacement of [3H]-paclitaxel from biotinylated porcine tubulin after 25 mins by competitive binding assay; type: protein assay
How it was run: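 Biotinylated porcine tubulin precoupled to SPA beads for 30 min at 4 °C, then 0.05 μM [3H]-paclitaxel and test compound added in G-PEM with 1 mM GTP, 3% DMSO, duplicate wells, 25 min at rt. Nonspecific binding taken with 1000-fold unlabeled excess. IC50 from seven-point semilog curves, four-parameter fit.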

Tubulin (Sus scrofa) [9] = biological target: T2, Tubulin (Sus scrofa); assay: Displacement of [3H]-vinblastine from biotinylated porcine tubulin after 15 mins by competitive binding assay; type: protein assay
How it was run: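 Biotinylated porcine tubulin, 0.2 μM [3H]-vinblastine, SPA beads and test compound combined together in G-PEM with 1 mM GTP, 3% DMSO, duplicate wells, 15 min at rt before counting. Nonspecific binding taken with 1000-fold unlabeled excess. IC50 from seven-point semilog curves, four-parameter fit.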

[10] = Solubility in 2% DMSO containing 50 mM potassium phosphate buffer solution pH 7.4 at 10 uM by dynamic light scattering method; conditions: pH 7.4, 10 µM
FaDu [11] = assay: Induction of microtubule disruption in human FADU cells at 150 nM after 24 hrs by immunofluorescence staining method; type: functional, cell-based
How it was run: (§3)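 FaDu cells grown on coverslips (15000/well) for 24 h, then exposed to compound for 24 h. Unassembled tubulin was extracted with PHEM/0.5% Triton X-100/10 μM paclitaxel for 3 min. Cells were fixed in PHEM with 8% paraformaldehyde and 0.3% glutaraldehyde on ice, blocked, then stained with FITC anti-α-tubulin (DM1A) and DAPI. Confocal z-stacks were taken at 100×.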

FaDu [12] = assay: Induction of microtubule disruption in human FADU cells assessed as multipolarization of spindle at 30 nM after 24 hrs by immunofluorescence staining method; type: functional, cell-based; how it was run: as §3
FaDu [13] = assay: Cell cycle arrest in human FADU cells assessed as accumulation at G2/M phase after 24 hrs by propidium iodide staining-based flow cytometry; type: functional
How it was run: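 FaDu cells seeded at 10^5/well, attached overnight, then exposed to compound in full growth medium at 37 °C for 24 h. Cells were trypsinized, fixed in ice-cold 70% ethanol, treated with RNase A (100 μg/mL), stained overnight in the dark with propidium iodide (50 μg/mL), and analysed by flow cytometry with at least 10000 events per sample.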

FaDu [14] = assay: Selectivity index, ratio of EC50 for cell cycle arrest in human FADU cells to LC50 for cytotoxicity against human FADU cells; type: functional
How it was run: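 G2/M arrest EC50 came from a 24 h dose–response of propidium iodide flow cytometry in FaDu cells. It was compared with the LC50 from a 72 h MTT assay in FaDu cells (triplicate wells, A570, viability relative to DMSO, nonlinear regression).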

MES-SA/Dx5 = assay: Cytotoxicity against multidrug resistant human MES-SA/Dx5 cells assessed as reduction in cell viability after 72 hrs by MTT assay; type: functional, cell-based
How it was run: (§4)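 Cells plated at an appropriate density and left 24 h to attach, then dosed in triplicate with compound diluted from 10 mM DMSO stocks into full growth medium (added at 2× final concentration). After 72 h, cells PBS-washed and given MTT (0.5 mg/mL in PBS) for 45−60 min. Formazan dissolved in 0.1 M HCl/2-propanol, A570 read (650 nm reference). Viability normalised to DMSO control; LC50 by nonlinear regression.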

FaDu [15] = assay: Cytotoxicity against human FADU multicellular tumor spheroid assessed as effect on normal spheroid growth at 1 uM incubated for 2 to 3 days by light microscop; type: cell-based
How it was run: (§5)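 FaDu monoculture spheroids were dosed once and imaged at 0, 2, 4 and 7 days after dosing. Fragmentation and growth were judged against untreated spheroids.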

FaDu [16] = assay: Cytotoxicity against human FADU multicellular tumor spheroid assessed as dispersion of cells from the spheroid at 1 uM incubated for 2 to 7 days by light microscopy; type: functional, cell-based; how it was run: as §5
FaDu [17] = assay: Cytotoxicity against human FADU multicellular tumor spheroid assessed as induction of spheroid disruption incubated for 7 days by light microscopy; type: functional, cell-based; conditions: 168 h
How it was run: (§6)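 Monocultured FaDu spheroids dosed over a concentration range and imaged at 0, 2, 4 and 7 days post-dosing. Volume followed over time, fragmentation scored at the 7-day end point, and EC50 for disruption derived from 7-day dose–response plots. Two independent experiments, mean ± SEM.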

FaDu [18] = assay: Antitumor activity against human FADU cells xenografted in CD-1 mouse assessed as inhibition of tumor growth at 10 mg/kg, po qd for 10 days measured at 3 to 9 days; type: functional, organism-based
How it was run: (§7)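 FaDu xenografts established in mice before dosing; compound given by oral gavage once daily for 10 days. Tumor volume was followed over time and compared with a vehicle control group, with significance assessed at days 3, 6, 9, 13 and 15. Body weight and survival were also recorded.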

FaDu [19] = assay: Antitumor activity against human FADU cells xenografted in CD-1 mouse assessed as inhibition of tumor growth at 10 mg/kg, po qd for 10 days measured at 13 and 15 days; type: functional, organism-based; how it was run: as §7
SCC-4 = assay: Cytotoxicity against human SCC4 cells assessed as reduction in cell viability after 72 hrs by MTT assay; type: functional, cell-based; how it was run: as §4
SK-MEL-28 = assay: Cytotoxicity against human SK-MEL-28 cells assessed as reduction in cell viability after 72 hrs by MTT assay; type: functional, cell-based; how it was run: as §4
SH-SY5Y = assay: Cytotoxicity against human SH-SY5Y cells assessed as reduction in cell viability after 72 hrs by MTT assay; type: functional, cell-based; how it was run: as §4
MES-SA = assay: Cytotoxicity against human MES-SA cells assessed as reduction in cell viability after 72 hrs by MTT assay; type: functional, cell-based; how it was run: as §4
[20] = Aqueous solubility of the compound by UV-HPLC
[21] = Solubility in 2% DMSO containing 50 mM potassium phosphate buffer solution pH 7.4 at 1 uM by dynamic light scattering method; type: physicochemical; conditions: pH 7.4, 1 µM
Tubulin (Sus scrofa) [22] = biological target: T2, Tubulin (Sus scrofa); assay: as §1; type: protein assay; how it was run: as §2
FaDu [23] = assay: Induction of microtubule disruption in human FADU cells at 50 nM after 24 hrs by immunofluorescence staining method; type: functional, cell-based
FaDu [24] = assay: Induction of mitotic spindle defects in human FADU cells at 15 nM after 24 hrs by immunofluorescence staining method; type: functional, cell-based
FaDu [25] = assay: Cytotoxicity against human FADU multicellular tumor spheroid assessed as effect on normal spheroid growth at 0.25 uM incubated for 2 to 3 days by light microscopy; type: cell-based; how it was run: as §6
FaDu [26] = assay: Cytotoxicity against human FADU multicellular tumor spheroid assessed as dispersion of cells from the spheroid at 0.25 uM incubated for 2 to 7 days by light microscopy; type: functional, cell-based; how it was run: as §6
FaDu [27] = assay: Ratio of EC50 for human FADU multicellular tumor spheroid to LC50 for human FADU cells; type: functional
How it was run: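 FaDu spheroids were dosed over a range of concentrations, and spheroid volume was measured at the 7-day endpoint. EC50 for disruption came from dose–response plots, combining two independent experiments. This was compared with the 72 h monolayer MTT LC50 (triplicate wells, nonlinear regression, viability relative to DMSO).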

Tubulin (Sus scrofa) [28] = biological target: T2, Tubulin (Sus scrofa); assay: Potency index, ratio of vincristine IC50 to docetaxel IC50 for displacement of [3H]-paclitaxel from biotinylated porcine tubulin; type: protein assay

| Structure (SMILES) | CC50 (FaDu [1]) [nM] | half-life at 1 µM [2] [min] | Papp A→B at 1 h, 10 µM [3] [×10⁻⁶ cm/s] | efflux ratio [4] | IC50 (Tubulin [5]) [nM] | IC50 (Tubulin [6]) [nM] | solubility kinetic [7] [µM] | Activity (Tubulin (Sus scrofa) [8]) | Activity (Tubulin (Sus scrofa) [9]) | solubility [10] | Activity (MES-SA/Dx5) | Activity (SCC-4) | Activity (SK-MEL-28) | Activity (SH-SY5Y) | Activity (MES-SA) | solubility [20] [µM] | Activity (Tubulin (Sus scrofa) [22]) | other results |
| --- | --- | --- | --- | --- | --- | --- | --- | --- | --- | --- | --- | --- | --- | --- | --- | --- | --- | --- |
| COc1ncc(NC(=O)C(=O)c2cn(C(C)C)c3ccccc23)cn1 | 171 | 5 | 39.8 | 1 |  |  |  |  |  |  |  |  |  |  |  |  |  |  |
| COc1ccc(NC(=O)C(=O)c2cn(CC3CCCO3)c3ccccc23)cn1 (configuration not stated) | 31 | 34 | 35 | 0.7 | 420 | 8300 | 10 (≈ 3.79 µg/mL) | inactive | Active | soluble | Active | Active | Active | Active | Active |  |  | Activity (FaDu [11]): Active; Activity (FaDu [12]): Active; Activity (FaDu [13]): Dose-dependent effect; EC50 (FaDu [13]): 160 nM; Ratio (FaDu [14]): 5; Activity (FaDu [15]): Non-toxic; Activity (FaDu [16]): Active; EC50 (FaDu [17]): 77 nM; TGI (FaDu [18]): Active; Activity (FaDu [19]): Active |
| O=C(Nc1ccncc1)C(=O)c1cn(Cc2ccc(Cl)cc2)c2ccccc12 [INDIBULIN] | 32 |  |  |  |  |  |  |  |  | Insoluble | Active | Active | Active | Active | Active | ≤ 1 |  | solubility [21]: Insoluble |
| COCC(C)(C)n1cc(C(=O)C(=O)Nc2ccc(OC)nc2)c2ccccc21 | 137 | 16 |  |  | 2500 | 7800 | 10 (≈ 3.81 µg/mL) | inactive | Active | soluble | Active | Active | Active | Active | Active |  |  |  |
| COc1cc([C@@H]2c3cc4c(cc3[C@H](O)[C@H]3COC(=O)[C@H]23)OCO4)cc(OC)c1OC |  |  |  |  |  |  |  |  |  |  |  |  |  |  |  |  | Active |  |
| COCC(C)n1cc(C(=O)C(=O)Nc2ccc(OC)nc2)c2ccccc21 (configuration not stated) | 12 | 16 | 33.6 | 1.1 | 160 | 3900 | 40 (≈ 14.7 µg/mL) | inactive | inactive | soluble | Active | Active | Active | Active | Active | 10 (≈ 3.67 µg/mL) |  | Activity (FaDu [23]): Active; Activity (FaDu [24]): Active; Activity (FaDu [25]): Non-toxic; Activity (FaDu [26]): Active; EC50 (FaDu [17]): 39 nM; Ratio (FaDu [27]): 3 |
| COc1ccc(NC(=O)C(=O)c2cn(C(C)C)c3ccccc23)cn1 | 85 | 5 | 19.8 | 1.4 | 1600 | 14900 | 20 (≈ 6.75 µg/mL) | inactive | Active | soluble |  |  |  |  |  | 10 (≈ 3.37 µg/mL) |  |  |
| CC(=O)O[C@@]12CO[C@@H]1C[C@H](O)[C@@]1(C)C(=O)[C@H](O)C3=C(C)[C@@H](OC(=O)[C@H](O)[C@@H](NC(=O)OC(C)(C)C)c4ccccc4)C[C@@](O)([C@@H](OC(=O)c4ccccc4)[C@H]21)C3(C)C |  |  |  |  |  |  |  | Active | Active |  |  |  |  |  |  |  | inactive |  |
| CC[C@]1(O)C[C@H]2CN(CCc3c([nH]c4ccccc34)[C@@](C(=O)OC)(c3cc4c(cc3OC)N(C=O)[C@H]3[C@@](O)(C(=O)OC)[C@H](OC(C)=O)[C@]5(CC)C=CCN6CC[C@]43[C@@H]65)C2)C1 |  |  |  |  |  |  |  | Active | Active |  |  |  |  |  |  |  | inactive | Ratio IC50 (Tubulin (Sus scrofa) [28]): 2 |
